Bioassay records (PubChem BioAssay)
GPR7 antagonist = human neuropeptides B/W receptor 1 antagonism. GPR7-expressing cells, fluorescence antagonist assay. inhibition, % at 4.4 µM. 290,000 compounds, 1.1% hits. AID 1861; in the data active means inhibition above about 16%, passing the limit was not always enough;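 further: cells stimulated with the agonist NPW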
GalR3 antag = antagonists of human GalR3 | O60755 | HEK293 GalR3-CNG cAMP membrane potential fluorescence; galR3 body fused to GalR1 C-terminus | inhibition, % at 3 µM | 360,000 compounds, 0.44% hits;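 active means inhibition above the screen-wide average plus 3 SD, cut at about 13% in these data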;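 further: forskolin and galanin both at EC90 stimulate the cells; cAMP rise reported by CNG channel membrane potential dye signal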
OX1R antag-1 = antagonists of human orexin 1 receptor | O43613 | CHO/OX1R cells, Fluo-8 calcium fluorescence, orexin A | inhibition, % at 5 µM | 330,000 compounds, 0.43% hits | AID 434989;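 active means inhibition above its plate's threshold, mean inhibition of all tested compounds on the plate plus 3 SD, cut at about 37% in these data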
Target sequence (O43613 whole entry, looked up): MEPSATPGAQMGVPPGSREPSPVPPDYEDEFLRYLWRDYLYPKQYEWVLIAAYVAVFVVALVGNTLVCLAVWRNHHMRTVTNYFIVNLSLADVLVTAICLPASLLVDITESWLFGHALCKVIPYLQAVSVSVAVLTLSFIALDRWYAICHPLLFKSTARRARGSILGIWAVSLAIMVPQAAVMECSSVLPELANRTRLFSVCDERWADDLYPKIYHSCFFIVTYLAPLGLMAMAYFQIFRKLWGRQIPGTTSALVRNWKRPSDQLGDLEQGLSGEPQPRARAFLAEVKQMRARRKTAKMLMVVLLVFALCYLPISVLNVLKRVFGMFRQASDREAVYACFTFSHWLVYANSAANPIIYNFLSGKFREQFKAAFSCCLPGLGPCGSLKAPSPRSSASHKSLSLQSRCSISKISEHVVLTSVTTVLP
CHO parental Ca = counter-screen: ATP calcium response change in parental CHO cells. parental CHO-K1, ATP-induced calcium, Fluo-8 fluorescence. inhibition, % at 5.6 µM. 330,000 compounds, 0.63% hits. AID 463079;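 active means inhibition above that plate's mean sample inhibition plus 3 SD, cut at about 26% in these data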
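Assay system: untransfected parental CHO cell line. Also added: ATP agonist challenge. Dosing: one dose, 5.6 µM nominal. Measured by: Fluo-8 fluorescence. Read-out: % inhibition. Benchmarks: ATP wells versus no-ATP DMSO wells. Repeats: no replicates.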
OX1R antag-2 = blocks the human orexin 1 receptor | inhibition, % at 6.6 µM | OX1R-expressing cells, FRET antagonist read-out | O43613 | 330,000 compounds, 1.8% hits; in the data active means inhibition mostly above about 38%, no sharp cut-off; inactive means mostly below about 40%
GalR3 antag conf = GalR3 (human) antagonism, confirmation. shares compounds with GalR3 antag. HEK293 GalR3 CNG cAMP biosensor, membrane potential fluorescence; galR3 fused to GalR1 carboxy tail; challenged with forskolin and galanin at EC90. inhibition, % at 3 µM. 1,600 compounds, 59% hits. AID 652245;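 active means inhibition above the primary screen's cutoff, the mean inhibition of all screened compounds plus 3 SD, cut at about 13% in these data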
HEK-CNG parental = counter-screen for GalR3 antagonists: nonspecific agonists in parental HEK-CNG cells | HEK293-CNG parental cells, cAMP membrane potential fluorescence; normalised: DMSO wells 0%, forskolin wells 100% | activation, % at 3 µM | shares compounds with GalR3 antag | 1,600 compounds, 10% hits; in the data active means activation above about 1.3%
Hits are given with their value; n = inactive; x = no result given. Compounds with a hit are over-represented: about 3.1% of the library has one in this group of screens.

SMILES	GPR7 antagonist	GalR3 antag	OX1R antag-1	CHO parental Ca	OX1R antag-2	GalR3 antag conf	HEK-CNG parental
COc1cccc(NC(=O)c2ccc(CN3CCc4ccccc4C3)cc2)c1	n	46	n	n	n	102	n
COCCN1Cc2cccc(C(=O)Nc3cc(OC)ccc3OC)c2C1=O	n	45	n	n	n	52	n
COc1ccc(-c2ccc(-c3cc(=O)oc4c(C(C)C)ccc(C)c34)cc2)cc1	x	23	n	n	n	13	n
COc1ccc(Br)cc1/C(C)=N/NC1=NCCN1	n	85	n	n	n	32	2.1
CC(=O)c1ccc(N2CCN(S(=O)(=O)c3ccc4c(c3)CC(C)N4C(C)=O)CC2)cc1 (configuration not stated)	n	98	42	n	n	106	n
CCCCCCNC(=O)CC(NS(=O)(=O)c1ccc(OC)cc1)C(C)C (configuration not stated)	n	21	n	n	n	n	n
Nc1ncnc2c1ncn2[C@@H]1O[C@H](CNCc2ccc(-c3cc(C(F)(F)F)ccc3Cl)o2)[C@@H](O)[C@H]1O	x	42	n	n	n	54	n
COc1ccc(NS(=O)(=O)c2ccc3oc(SC(C)C(N)=O)nc3c2)cc1 (configuration not stated)	n	24	n	n	n	n	n
CSc1ccccc1NC(=O)c1cnc2scc(C)n2c1=O	n	23	n	n	n	n	n
Nc1ncnc2c1ncn2[C@@H]1O[C@H](C(=O)NS(=O)(=O)c2ccccc2[N+](=O)[O-])[C@@H](O)[C@H]1O	x	39	x	x	x	27	n
Cc1c(C(=O)NN)nn(-c2ccc(Cl)cc2)c(=O)c1C#N	n	n	n	n	n	x	x
CC1=C(C(=O)N(C)C)CC(CC(=O)NCCCN(C)C)C(=O)N1Cc1ccc(F)cc1 (configuration not stated)	x	n	x	x	x	x	x
O=S1(=O)CC(N2CCCCC2)CN1Cc1cn(Cc2ccc(F)cc2)nn1 (configuration not stated)	x	n	x	x	x	x	x
CCOc1ccc(NC(=O)c2ccc(CN3CCc4ccccc4C3)cc2)cc1	n	103	n	n	n	108	n
CCNC(=O)c1ccc(NC(=O)CC2SC(N3CCCCC3)=NC2=O)cc1 (configuration not stated)	x	16	n	n	n	n	n
CCOC(=O)c1cc2c(c(CCO)n1)[C@H](CCO)N(S(=O)C(C)(C)C)C2 (some centres not stated)	x	n	x	x	x	x	x
COc1cc(C(=O)N/N=C/C2CC=CCC2)cc(OC)c1OC (configuration not stated)	n	13	n	n	n	n	n
CC(=O)N1c2ccc(S(=O)(=O)N3CCC(C(=O)Nc4cccc(C)n4)CC3)cc2CC1C (configuration not stated)	n	51	n	n	n	94	n
O=C(NCc1cccs1)c1ccc2sc([C@H]3C[C@H](O)[C@@H](CO)O3)nc2c1	x	n	x	x	x	x	x
CC(=O)Nc1ccc2nc(-c3ccc(Br)o3)[nH]c2c1	n	n	n	n	n	x	x
COc1ccc(-c2cc(CNC(=O)CN3CCN(C)CC3)on2)cc1	n	13	n	n	n	n	n
CCN(C[C@H]1N[C@@](CC)(C(=O)OC)[C@H]2C(=O)N(C)C(=O)[C@@H]12)C(=O)NC(C)C	x	n	n	n	n	x	x
Cc1ccc(N2C(=O)c3ccccc3NC2C(C)Cc2ccc3c(c2)OCO3)cc1 (configuration not stated)	n	39	n	n	n	48	n
O=C(COc1ccc2c(c1)oc(=O)c1ccccc12)NC(Cc1ccc(Cl)cc1)C(=O)O (configuration not stated)	n	26	n	n	n	n	n
CC(=O)OCCCNc1cc(Sc2ccc(C)cc2)c2nonc2c1[N+](=O)[O-]	n	n	n	n	n	x	x
SMILES	GPR7 antagonist	GalR3 antag	OX1R antag-1	CHO parental Ca	OX1R antag-2	GalR3 antag conf	HEK-CNG parental
CCCCCCCCN1C(=O)[C@H](CC(=O)N2CCN(C(=O)OCC)CC2)C[C@@]2(C(=O)OCC)CCCC=C12	x	n	x	x	x	x	x
COc1ccc(CNC(=O)[C@@H](Cc2ccccc2)NC(=O)[C@H]2O[C@@H](n3ccc(=O)[nH]c3=O)[C@H](O)[C@@H]2O)cc1	x	n	x	x	x	x	x
COc1ccc2c(COC(=O)CNS(=O)(=O)c3ccc(C)c(C)c3)cc(=O)oc2c1	x	n	n	n	n	x	x
C/C(=N\Nc1ccc([N+](=O)[O-])cc1[N+](=O)[O-])C(C)C(C)C (configuration not stated)	n	n	n	n	n	x	x
CC1(C(=O)NS(=O)(=O)c2ccccc2Cl)CCN1C(=O)CCc1cccs1 (configuration not stated)	x	n	x	x	x	x	x
CC(N)c1csc(Nc2nccc(C(F)(F)F)n2)n1 (configuration not stated)	x	n	x	x	x	x	x
CCOc1cc(CNCCc2ccc(S(N)(=O)=O)cc2)ccc1OCc1ccccc1	n	n	n	n	n	x	x
CC(C)[C@H](NC(=O)c1c(F)cccc1F)C(=O)N1CCN(c2ccc(F)cc2)CC1	n	13	n	n	n	n	n
CCCCn1c(-c2nonc2NC(=O)c2ccccc2Cl)nc2ccccc21	x	19	x	x	x	n	n
O=[N+]([O-])c1ccc(CSc2nnc(-c3cccnc3)o2)cc1	n	n	x	x	x	x	x
CC1CCCCC1NC(=O)CN(C)S(=O)(=O)c1cccc2cccnc12 (configuration not stated)	n	n	n	n	n	x	x
CCc1ccccc1NC(=O)c1cnc2scc(C)n2c1=O	n	n	n	n	n	x	x
Cc1ccccc1Sc1ccc([N+](=O)[O-])cn1	x	n	n	n	n	x	x
CC(=O)N1c2ccc(S(=O)(=O)NCC3CCC(C(=O)Nc4cccc(C)n4)CC3)cc2CC1C (configuration not stated)	n	24	n	n	n	n	n
COc1cccc(C=NN2CCCCCC2)c1OC	x	n	x	x	x	x	x
Fc1ccc(/C=N/NC(=S)Nc2cccnc2)cc1	n	21	n	n	n	n	n
Cc1cc(CSc2ccccc2)ccc1NC(=O)c1ccc(CN2CCOCC2)cc1	n	106	n	n	n	122	n
CCOC(=O)c1ccc(-c2c(-c3cc(OC)c(OC)c(OC)c3)noc2C)cc1F	n	x	n	n	n	n	3.8
CCOC(=O)c1ccc(NC(=O)c2ccc(CN3CCc4ccccc4C3)cc2)cc1	n	71	n	n	n	110	n
COc1cc(C(=O)NC2CCN(C)CC2)ccc1Nc1ncc2c(n1)N(C1CCCCC1)CCC(=O)N2C	x	19	x	x	x	13	n
O=C(/C=C/c1ccccc1)NC(NC(=S)Nc1cccc(O)c1)C(Cl)(Cl)Cl (configuration not stated)	n	18	n	n	n	17	n
